Laboratory results from publication PMC5689172 (Biochemistry and Biophysics Reports, 2016).
Values after ≈ are worked out from the molar mass of the structure shown.

Tests used:
Cytotoxicity, MTT assay = format: cell-based; conditions: human, MRC-5 cells (normal embryonic lung cell line)
diploid fungi and yeast = experiment: Antimicrobial activity, agar dilution method, summarised over the group; format: cell-based, Candida albicans; conditions: Saccharomyces cerevisiae, ATCC2601|ATCC90028
Outline: (§1)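 Test compound in DMSO, mixed with Mueller–Hinton broth, two-fold serially diluted, and incorporated into MH agar at final 0.25–256 μg/mL. Agar with 0.5% DMSO served as reagent control. Organisms were grown overnight in MH broth at 37 °C, diluted in normal saline to 0.5 McFarland (1.5×10⁸ CFU/mL), and inoculated onto plates. Plates were incubated at 37 °C for 24–48 h, then MIC was recorded.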

[1] = tested on: S. Typhimurium ATCC 13311; experiment: Antimicrobial activity, agar dilution method; format: cell-based; conditions: Salmonella enterica, ATCC13311|TYPHIMURIUM
Outline: as §1

S. aureus ATCC 29213 = experiment: Antimicrobial activity, agar dilution method; format: cell-based; conditions: Staphylococcus aureus, ATCC29213
Outline: as §1

M. morganii = experiment: Antimicrobial activity, agar dilution method; format: cell-based; conditions: Morganella morganii
Outline: as §1

C. freundii = experiment: Antimicrobial activity, agar dilution method; format: cell-based; conditions: Citrobacter freundii
Outline: as §1

E. faecalis ATCC 29212 = experiment: Antimicrobial activity, agar dilution method; format: cell-based; conditions: Enterococcus faecalis, ATCC29212
Outline: as §1

P. stutzeri ATCC 17587 = experiment: Antimicrobial activity, agar dilution method; format: cell-based, Pseudomonas stutzeri; conditions: Stutzerimonas stutzeri, ATCC17587
Outline: as §1

B. cereus = experiment: Antimicrobial activity, agar dilution method; format: cell-based; conditions: Bacillus cereus
Outline: as §1

L. monocytogenes = experiment: Antimicrobial activity, agar dilution method; format: cell-based; conditions: Listeria monocytogenes
Outline: as §1

[2] = tested on: C. diphtheriae NCTC 10356; experiment: Antimicrobial activity, agar dilution method; format: cell-based; conditions: Corynebacterium diphtheriae, NCTC10356
Outline: as §1

P. shigelloides = experiment: Antimicrobial activity, agar dilution method; format: cell-based; conditions: Plesiomonas shigelloides, P. shigelloides; agar dilution
[3] = tested on: S. putrefaciens ATCC 8071; experiment: Antimicrobial activity, agar dilution method; format: cell-based; conditions: Shewanella putrefaciens, ATCC8071
Outline: as §1

Gram-negative bacteria = experiment: Antimicrobial activity, agar dilution method, summarised over the group; format: cell-based
Outline: as §1

S. cerevisiae ATCC 2601 = experiment: Antimicrobial activity, agar dilution method; format: cell-based; conditions: Saccharomyces cerevisiae, ATCC2601
Outline: as §1

P. aeruginosa ATCC 27853 = experiment: Antimicrobial activity, agar dilution method; format: cell-based, Pseudomonas aeruginosa; conditions: Pseudomonas aeruginosa, ATCC27853
Outline: as §1

[4] = tested on: K. pneumoniae ATCC 700603; experiment: Antimicrobial activity, agar dilution method; format: cell-based; conditions: Klebsiella pneumoniae, ATCC700603
Outline: as §1

E. faecalis ATCC 33186 = experiment: Antimicrobial activity, agar dilution method; format: cell-based; conditions: Enterococcus faecalis, ATCC33186
Outline: as §1

E. coli ATCC 25922 = experiment: Antimicrobial activity, agar dilution method; format: cell-based; conditions: Escherichia coli, ATCC25922
Outline: as §1

[5] = Antioxidant activity, DPPH radical scavenging assay; format: biochemical; conditions: read-out: RSA IC50, 30 min, 517 nm
Outline: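 Sample solution (test compound, 1 mg/mL in DMSO) was mixed with 0.1 mM DPPH in methanol and kept 30 min in the dark. Absorbance was read at 517 nm. Radical scavenging activity (%) = [1 − Abs(sample)/Abs(control)] × 100. α-Tocopherol was the positive control.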

[6] = tested on: S. Choleraesuis ATCC 10708; experiment: Antimicrobial activity, agar dilution method; format: cell-based; conditions: Salmonella enterica, ATCC10708|CHOLERAESUIS
Outline: as §1

S. aureus ATCC 25923 = experiment: Antimicrobial activity, agar dilution method; format: cell-based; conditions: Staphylococcus aureus, ATCC25923
Outline: as §1

S. marcescens ATCC 8100 = experiment: Antimicrobial activity, agar dilution method; format: cell-based; conditions: Serratia marcescens, ATCC8100
Outline: as §1

[7] = tested on: A. xylosoxidans ATCC 27061; experiment: Antimicrobial activity, agar dilution method; format: cell-based; conditions: Achromobacter xylosoxidans, ATCC27061
Outline: as §1

S. dysenteriae = experiment: Antimicrobial activity, agar dilution method; format: cell-based; conditions: Shigella dysenteriae
Outline: as §1

M. luteus ATCC 10240 = experiment: Antimicrobial activity, agar dilution method; format: cell-based; conditions: Micrococcus luteus, ATCC10240
Outline: as §1

B. subtilis ATCC 6633 = experiment: Antimicrobial activity, agar dilution method; format: cell-based; conditions: Bacillus subtilis, ATCC6633
Outline: as §1

C. albicans ATCC 90028 = experiment: Antimicrobial activity, agar dilution method; format: cell-based; conditions: Candida albicans, ATCC90028
Outline: as §1

[8] = tested on: S. epidermidis ATCC 12228; experiment: Antimicrobial activity, agar dilution method; format: cell-based; conditions: Staphylococcus epidermidis, ATCC12228
Outline: as §1

S. Enteritidis = experiment: Antimicrobial activity, agar dilution method; format: cell-based; conditions: Salmonella enterica
Outline: as §1

A. hydrophila = experiment: Antimicrobial activity, agar dilution method; format: cell-based; conditions: Aeromonas hydrophila
Outline: as §1

Gram-positive bacteria = experiment: Antimicrobial activity, agar dilution method, summarised over the group; format: cell-based
Outline: as §1

Nc1ccc(O)c2ncccc12 [5-amino-8HQ (8), 5-Amino-8-hydroxyquinoline]
IC50 at 48 h (Cytotoxicity, MTT assay): 22.1 ± 1.02 µM | MIC (diploid fungi and yeast): ≥ 645 µM | MIC [1]: 1100 µM (≈ 176 µg/mL) | MIC (S. aureus ATCC 29213): 275 µM (≈ 44 µg/mL) | MIC (M. morganii): 1100 µM (≈ 176 µg/mL) | MIC (C. freundii): 1100 µM (≈ 176 µg/mL) | MIC (E. faecalis ATCC 29212): 1100 µM (≈ 176 µg/mL) | MIC (P. stutzeri ATCC 17587): 1100 µM (≈ 176 µg/mL) | MIC (B. cereus): 275 µM (≈ 44 µg/mL) | MIC (L. monocytogenes): 275 µM (≈ 44 µg/mL) | MIC [2]: 1100 µM (≈ 176 µg/mL) | MIC (P. shigelloides): 1100 µM (≈ 176 µg/mL) | MIC [3]: 1100 µM (≈ 176 µg/mL) | MIC (Gram-negative bacteria): 1100 µM (≈ 176 µg/mL) | MIC (S. cerevisiae ATCC 2601): 1100 µM (≈ 176 µg/mL) | MIC (P. aeruginosa ATCC 27853): 1100 µM (≈ 176 µg/mL) | MIC [4]: 1100 µM (≈ 176 µg/mL) | MIC (E. faecalis ATCC 33186): 1100 µM (≈ 176 µg/mL) | MIC (E. coli ATCC 25922): 1100 µM (≈ 176 µg/mL) | IC50 [5]: 8.71 µM | MIC [6]: 1100 µM (≈ 176 µg/mL) | MIC (S. aureus ATCC 25923): 275 µM (≈ 44 µg/mL) | MIC (S. marcescens ATCC 8100): 1100 µM (≈ 176 µg/mL) | MIC [7]: 549 µM (≈ 88 µg/mL) | MIC (S. dysenteriae): 1100 µM (≈ 176 µg/mL) | MIC (M. luteus ATCC 10240): 275 µM (≈ 44 µg/mL) | MIC (B. subtilis ATCC 6633): 275 µM (≈ 44 µg/mL) | MIC (C. albicans ATCC 90028): 1100 µM (≈ 176 µg/mL) | MIC [8]: 275 µM (≈ 44 µg/mL) | MIC (S. Enteritidis): 1100 µM (≈ 176 µg/mL) | MIC (A. hydrophila): 275 µM (≈ 44 µg/mL)

Oc1c(I)cc(Cl)c2cccnc12 [CQ (6), clioquinol]
IC50 at 48 h (Cytotoxicity, MTT assay): 76.17 ± 0.23 µM | MIC [1]: 838 µM (≈ 256 µg/mL) | MIC (S. aureus ATCC 29213): 26.2 µM (≈ 8 µg/mL) | MIC (Gram-positive bacteria): 26.2 µM (≈ 8 µg/mL) | MIC (M. morganii): 838 µM (≈ 256 µg/mL) | MIC (C. freundii): 419 µM (≈ 128 µg/mL) | MIC (E. faecalis ATCC 29212): 26.2 µM (≈ 8 µg/mL) | MIC (P. stutzeri ATCC 17587): 105 µM (≈ 32 µg/mL) | MIC (B. cereus): 26.2 µM (≈ 8 µg/mL) | MIC (L. monocytogenes): 26.2 µM (≈ 8 µg/mL) | MIC [2]: 26.2 µM (≈ 8 µg/mL) | MIC (P. shigelloides): 26.2 µM (≈ 8 µg/mL) | MIC [3]: 26.2 µM (≈ 8 µg/mL) | MIC (S. cerevisiae ATCC 2601): 26.2 µM (≈ 8 µg/mL) | MIC (P. aeruginosa ATCC 27853): > 838 µM | MIC [4]: > 838 µM | MIC (E. faecalis ATCC 33186): 26.2 µM (≈ 8 µg/mL) | MIC (E. coli ATCC 25922): 26.2 µM (≈ 8 µg/mL) | IC50 [5]: 366 µM | MIC [6]: > 838 µM | MIC (S. aureus ATCC 25923): 26.2 µM (≈ 8 µg/mL) | MIC (S. marcescens ATCC 8100): 26.2 µM (≈ 8 µg/mL) | MIC [7]: 26.2 µM (≈ 8 µg/mL) | MIC (S. dysenteriae): 838 µM (≈ 256 µg/mL) | MIC (M. luteus ATCC 10240): 26.2 µM (≈ 8 µg/mL) | MIC (B. subtilis ATCC 6633): 26.2 µM (≈ 8 µg/mL) | MIC (C. albicans ATCC 90028): 26.2 µM (≈ 8 µg/mL) | MIC [8]: 26.2 µM (≈ 8 µg/mL) | MIC (S. Enteritidis): 105 µM (≈ 32 µg/mL) | MIC (A. hydrophila): 26.2 µM (≈ 8 µg/mL)

Oc1ccc(Cl)c2cccnc12 [Cloxyquin (3), cloxyquin]
IC50 at 48 h (Cytotoxicity, MTT assay): 81.7 ± 0.96 µM | MIC [1]: 178 µM (≈ 32 µg/mL) | MIC (S. aureus ATCC 29213): 89.1 µM (≈ 16 µg/mL) | MIC (Gram-positive bacteria): 5.57 to 89.1 µM (≈ 1 to 16 µg/mL) | MIC (M. morganii): 178 µM (≈ 32 µg/mL) | MIC (C. freundii): 178 µM (≈ 32 µg/mL) | MIC (E. faecalis ATCC 29212): 89.1 µM (≈ 16 µg/mL) | MIC (P. stutzeri ATCC 17587): 178 µM (≈ 32 µg/mL) | MIC (B. cereus): 44.5 µM (≈ 8 µg/mL) | MIC (L. monocytogenes): 5.57 µM (≈ 1 µg/mL) | MIC [2]: 22.3 µM (≈ 4 µg/mL) | MIC (P. shigelloides): 11.1 µM (≈ 2 µg/mL) | MIC [3]: 178 µM (≈ 32 µg/mL) | MIC (S. cerevisiae ATCC 2601): 89.1 µM (≈ 16 µg/mL) | MIC (P. aeruginosa ATCC 27853): > 1430 µM | MIC [4]: 713 µM (≈ 128 µg/mL) | MIC (E. faecalis ATCC 33186): 89.1 µM (≈ 16 µg/mL) | MIC (E. coli ATCC 25922): 89.1 µM (≈ 16 µg/mL) | IC50 [5]: 1050 µM | MIC [6]: 713 µM (≈ 128 µg/mL) | MIC (S. aureus ATCC 25923): 89.1 µM (≈ 16 µg/mL) | MIC (S. marcescens ATCC 8100): 89.1 µM (≈ 16 µg/mL) | MIC [7]: 89.1 µM (≈ 16 µg/mL) | MIC (S. dysenteriae): 178 µM (≈ 32 µg/mL) | MIC (M. luteus ATCC 10240): 22.3 µM (≈ 4 µg/mL) | MIC (B. subtilis ATCC 6633): 22.3 µM (≈ 4 µg/mL) | MIC (C. albicans ATCC 90028): 178 µM (≈ 32 µg/mL) | MIC [8]: 22.3 µM (≈ 4 µg/mL) | MIC (S. Enteritidis): 178 µM (≈ 32 µg/mL) | MIC (A. hydrophila): 44.5 µM (≈ 8 µg/mL)
